Test results reported in ChEMBL document CHEMBL5096187, “Efficient Synthesis and Bioevaluation of Novel Dual Tubulin/Histone Deacetylase 3 Inhibitors as Potential Anticancer Agents” (J Med Chem, 2021).

Tests used:
B16-F10 = test: Antiproliferative activity against mouse B16-F10 cells assessed as inhibition of cell viability measured for 48 hrs by microplate reader based MTT assay; assay type: functional; settings: B16-F10, 48 h
Method in brief: (§1)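 Cells grown in RPMI-1640 with 10% FBS and seeded at 5000 cells/well. After overnight attachment, compound was added in medium with 0.1% DMSO for 48 h at 37 °C. Read-out was MTT for HCT-116, B16-F10 and A549, and CCK-8 for Jurkat (0.5 mg/mL, 4 h), with absorbance at 570 nm. IC50 from nonlinear regression; at least three independent experiments.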

Histone deacetylase 8 = target: T1, Histone deacetylase 8 (Homo sapiens, UniProt Q9BY41); test: Inhibition of full length C-terminal his-tagged human recombinant HDAC8 ([…]) expressed in baculovirus in Sf9 insect cells using Ac-Leu-Gly-Lys (Tfa)-AMC as substrate pretreated for 5 mins followed by substrate addition and measured after 30 mins
T1 sequence (Q9BY41 whole entry): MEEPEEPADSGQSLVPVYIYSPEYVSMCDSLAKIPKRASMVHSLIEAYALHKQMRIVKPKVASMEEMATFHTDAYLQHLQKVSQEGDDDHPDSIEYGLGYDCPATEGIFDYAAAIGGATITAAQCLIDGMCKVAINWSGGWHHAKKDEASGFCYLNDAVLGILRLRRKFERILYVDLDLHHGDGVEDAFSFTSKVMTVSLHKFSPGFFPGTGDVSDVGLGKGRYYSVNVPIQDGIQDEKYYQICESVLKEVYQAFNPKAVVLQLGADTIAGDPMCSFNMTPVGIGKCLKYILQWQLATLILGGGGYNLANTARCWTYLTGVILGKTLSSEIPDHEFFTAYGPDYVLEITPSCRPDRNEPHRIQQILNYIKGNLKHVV

Jurkat = test: Antiproliferative activity against human Jurkat cells assessed as inhibition of cell viability measured for 48 hrs by microplate reader based CCK-8 assay; assay type: functional
A549 = test: Antiproliferative activity against human A549 cells assessed as inhibition of cell viability measured for 48 hrs by microplate reader based CCK-8 assay; assay type: functional; settings: A549, 48 h
HCT-116 = test: Antiproliferative activity against human HCT-116 cells assessed as inhibition of cell viability measured for 48 hrs by microplate reader based MTT assay; assay type: functional; settings: HCT-116, 48 h; method in brief: as §1
[1] = target: T2, Protein deacetylase HDAC6 (Homo sapiens, UniProt Q9UBN7); test: Inhibition of full length N-terminal GST-tagged human recombinant HDAC6 (1 to 1215 residues) expressed in Baculovirus infected Sf9 cells using Ac-Leu-Gly-Lys (Ac)-AMC as substrate pretreated for 5 mins followed by substrate addition and measured after 30 mins
T2 sequence (Q9UBN7 whole entry): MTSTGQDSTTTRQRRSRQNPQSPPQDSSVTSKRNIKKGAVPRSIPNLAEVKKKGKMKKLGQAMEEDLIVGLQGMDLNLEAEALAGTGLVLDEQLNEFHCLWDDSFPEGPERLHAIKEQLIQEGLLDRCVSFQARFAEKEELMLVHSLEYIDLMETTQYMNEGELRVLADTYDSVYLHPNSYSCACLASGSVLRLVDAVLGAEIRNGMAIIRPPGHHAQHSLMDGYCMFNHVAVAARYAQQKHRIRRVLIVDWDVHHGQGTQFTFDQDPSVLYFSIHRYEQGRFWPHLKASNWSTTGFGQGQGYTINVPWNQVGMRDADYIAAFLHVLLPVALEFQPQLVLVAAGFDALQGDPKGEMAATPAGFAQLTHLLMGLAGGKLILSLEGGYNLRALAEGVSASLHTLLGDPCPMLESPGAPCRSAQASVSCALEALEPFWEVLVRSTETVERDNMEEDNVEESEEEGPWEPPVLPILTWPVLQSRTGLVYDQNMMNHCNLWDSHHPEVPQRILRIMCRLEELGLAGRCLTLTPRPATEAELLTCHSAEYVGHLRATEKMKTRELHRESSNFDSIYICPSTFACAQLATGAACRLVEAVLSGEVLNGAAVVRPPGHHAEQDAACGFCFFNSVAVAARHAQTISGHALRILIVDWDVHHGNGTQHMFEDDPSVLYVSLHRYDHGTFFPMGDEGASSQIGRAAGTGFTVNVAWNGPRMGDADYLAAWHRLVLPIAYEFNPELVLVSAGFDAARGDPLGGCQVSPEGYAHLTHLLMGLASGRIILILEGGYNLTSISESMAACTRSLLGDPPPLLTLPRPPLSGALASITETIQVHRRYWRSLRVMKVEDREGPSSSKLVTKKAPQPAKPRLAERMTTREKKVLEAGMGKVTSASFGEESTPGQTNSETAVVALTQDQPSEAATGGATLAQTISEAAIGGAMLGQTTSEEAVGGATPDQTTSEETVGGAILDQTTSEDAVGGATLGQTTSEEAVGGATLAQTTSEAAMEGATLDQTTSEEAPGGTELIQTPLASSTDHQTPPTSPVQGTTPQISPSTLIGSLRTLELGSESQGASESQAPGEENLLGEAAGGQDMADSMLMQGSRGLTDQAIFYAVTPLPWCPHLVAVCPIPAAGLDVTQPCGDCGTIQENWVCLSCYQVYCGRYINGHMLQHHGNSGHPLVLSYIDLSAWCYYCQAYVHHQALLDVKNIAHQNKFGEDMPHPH
Method in brief: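 HDAC6 at 15 ng/well in Tris buffer pH 8.0 with MgCl2, BSA, NaCl and KCl. Ten 3-fold dilutions preincubated 5 min at room temperature, then 10 μM Ac-Leu-Gly-Lys(Ac)-AMC for 30 min at 37 °C. IC50 by normalized dose–response nonlinear fit; performed at least three times.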

Histone deacetylase 1 = Histone deacetylase 1 (Homo sapiens, UniProt Q13547); test: Inhibition of full length recombinant human HDAC1 (1 to 482 residues) expressed in Baculovirus system using Ac-Leu-Gly-Lys (Ac)-AMC as substrate pretreated for 5 mins followed by substrate addition and measured after 30 mins
Chain of Histone deacetylase 1 (Q13547 whole entry, the tested form may be a part): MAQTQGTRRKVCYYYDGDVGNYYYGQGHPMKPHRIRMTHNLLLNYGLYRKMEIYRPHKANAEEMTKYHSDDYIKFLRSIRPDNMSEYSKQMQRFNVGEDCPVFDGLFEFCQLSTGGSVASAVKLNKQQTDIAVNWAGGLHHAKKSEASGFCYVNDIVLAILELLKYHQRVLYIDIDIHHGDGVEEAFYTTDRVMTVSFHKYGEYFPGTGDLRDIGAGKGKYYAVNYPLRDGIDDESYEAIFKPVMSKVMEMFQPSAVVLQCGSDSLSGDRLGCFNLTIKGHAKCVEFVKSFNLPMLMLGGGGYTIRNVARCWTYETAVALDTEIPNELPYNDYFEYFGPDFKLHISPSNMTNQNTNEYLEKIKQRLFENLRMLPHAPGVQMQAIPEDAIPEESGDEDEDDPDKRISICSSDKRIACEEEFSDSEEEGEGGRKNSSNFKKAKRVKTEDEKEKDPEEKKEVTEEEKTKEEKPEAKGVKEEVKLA

Histone deacetylase 3 = Histone deacetylase 3 (Homo sapiens, UniProt O15379); test: Inhibition of recombinant HDAC3 (unknown origin) using Ac-Leu-Gly-Lys (Ac)-AMC as substrate pretreated for 5 mins followed by substrate addition and measured after 30 mins
Chain of Histone deacetylase 3 (O15379 whole entry): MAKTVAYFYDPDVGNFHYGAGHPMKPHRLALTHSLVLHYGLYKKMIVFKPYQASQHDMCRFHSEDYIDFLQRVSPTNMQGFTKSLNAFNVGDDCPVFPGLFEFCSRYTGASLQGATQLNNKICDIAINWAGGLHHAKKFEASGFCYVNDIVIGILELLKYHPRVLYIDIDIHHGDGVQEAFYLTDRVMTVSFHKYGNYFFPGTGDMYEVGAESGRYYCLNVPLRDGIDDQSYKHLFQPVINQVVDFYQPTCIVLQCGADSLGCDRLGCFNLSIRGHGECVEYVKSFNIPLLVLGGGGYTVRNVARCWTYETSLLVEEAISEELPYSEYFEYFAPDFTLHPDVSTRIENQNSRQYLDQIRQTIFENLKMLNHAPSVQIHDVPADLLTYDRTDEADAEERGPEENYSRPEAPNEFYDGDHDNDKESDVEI

[2] = target: T3, Protein deacetylase HDAC6 (Homo sapiens) (UniProt Q9UBN7); test: Inhibition of recombinant HDAC6 (unknown origin) at 1 uM relative to control
T3 sequence (whole entry): T2 sequence (Q9UBN7 whole entry)
Method in brief: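 Single-point test at 1 μM against recombinant HDAC6 (15 ng/well) in 25 mM Tris pH 8.0, 1 mM MgCl₂, 0.1 mg/mL BSA, 137 mM NaCl, 2.7 mM KCl. Compound preincubated 5 min at room temperature, then Ac-Leu-Gly-Lys(Ac)-AMC 10 μM, 30 min at 37 °C. Trypsin/TSA developer 30 min. Fluorescence read at ex 350−360/em 450−460 nm.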

Tubulin (Sus scrofa) = Tubulin (Sus scrofa) (UniProt P02554+P02550); test: Inhibition of pig brain tubulin polymerization at 10 uM measured after 20 mins by spectrometric method relative to control
Chain of Tubulin (Sus scrofa) (P02550 whole entry, looked up): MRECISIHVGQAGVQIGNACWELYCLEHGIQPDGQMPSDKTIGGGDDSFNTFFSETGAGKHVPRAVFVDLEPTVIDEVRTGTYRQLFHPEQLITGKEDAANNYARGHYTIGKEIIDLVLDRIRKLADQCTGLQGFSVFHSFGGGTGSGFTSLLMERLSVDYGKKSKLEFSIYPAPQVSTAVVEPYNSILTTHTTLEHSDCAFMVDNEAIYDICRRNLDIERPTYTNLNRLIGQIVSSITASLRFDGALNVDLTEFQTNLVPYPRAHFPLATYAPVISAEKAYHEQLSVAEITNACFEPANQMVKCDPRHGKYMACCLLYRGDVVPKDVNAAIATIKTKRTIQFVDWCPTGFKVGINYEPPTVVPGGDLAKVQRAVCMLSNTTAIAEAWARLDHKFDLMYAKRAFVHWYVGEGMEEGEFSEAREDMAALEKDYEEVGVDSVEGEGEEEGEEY
Chain of Tubulin (Sus scrofa) (P02554 whole entry, looked up): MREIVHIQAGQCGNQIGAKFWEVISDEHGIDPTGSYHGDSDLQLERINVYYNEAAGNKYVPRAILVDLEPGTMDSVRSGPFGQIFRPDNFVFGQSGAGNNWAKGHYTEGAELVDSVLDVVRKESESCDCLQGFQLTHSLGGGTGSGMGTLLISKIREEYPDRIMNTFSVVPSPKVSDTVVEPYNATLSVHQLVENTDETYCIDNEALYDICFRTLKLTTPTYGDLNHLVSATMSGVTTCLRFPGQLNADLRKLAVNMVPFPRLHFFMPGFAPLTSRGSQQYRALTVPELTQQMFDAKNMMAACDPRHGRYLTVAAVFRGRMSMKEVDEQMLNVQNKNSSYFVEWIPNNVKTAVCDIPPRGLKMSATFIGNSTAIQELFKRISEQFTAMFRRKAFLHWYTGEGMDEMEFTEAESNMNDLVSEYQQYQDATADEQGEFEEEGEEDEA
Method in brief: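 Pig brain tubulin was purified by three assembly/disassembly cycles and then phosphocellulose chromatography. Compound at 10 μM in PEM buffer with 1 mM GTP and 5% glycerol at 37 °C. Polymerization followed at 340 nm; inhibition taken at 20 min versus vehicle control.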

[3] = Antiproliferative activity against human YCC-11 cells assessed as inhibition of cell viability; assay type: functional, cell-based
[4] = Antiproliferative activity against human YCC3/7 cells assessed as inhibition of cell viability; assay type: functional, cell-based

| Compound | IC50 (B16-F10) [nM] | IC50 (Histone deacetylase 8) [nM] | IC50 (Jurkat) [nM] | IC50 (A549) [nM] | IC50 (HCT-116) [nM] | IC50 [1] [nM] | IC50 (Histone deacetylase 1) [nM] | IC50 (Histone deacetylase 3) [nM] | inhibition [2] [%] | inhibition (Tubulin (Sus scrofa)) [%] | IC50 [3] [nM] | IC50 [4] [nM] |
| --- | --- | --- | --- | --- | --- | --- | --- | --- | --- | --- | --- | --- |
| COc1cc(C(=O)c2csc(-c3ccc(NC(=O)CCCC(=O)NO)cc3)n2)cc(OC)c1OC | 750 | 6320 | 40 | > 10000 | 150 | 1730 | 10100 | 13600 | > 50 | – | – | – |
| COc1cc(C(=O)c2csc(-c3ccc(OCc4ccc(/C=C/C(=O)NO)cc4)cc3)n2)cc(OC)c1OC | 2210 | 7100 | 480 | > 10000 | 2780 | 2070 | 6860 | 8860 | > 50 | – | – | – |
| COc1cc(C(=O)c2csc(-c3ccc(NC(=O)CCCCC(=O)Nc4ccccc4N)cc3)n2)cc(OC)c1OC | 830 | 8740 | 20 | 1540 | 440 | 36400 | 8120 | 180 | – | 28 | – | – |
| COc1cc(C(=O)c2csc(-c3ccc(/C=C/C(=O)Nc4ccccc4N)cc3)n2)cc(OC)c1OC | 810 | 3110 | 10 | > 10000 | 790 | 22500 | 11000 | 170 | – | 30 | – | – |
| COc1cc(C(=O)c2csc(-c3ccc(OCCCCCCC(=O)Nc4ccccc4N)cc3)n2)cc(OC)c1OC | 1890 | 7490 | 700 | 2440 | 1910 | 27100 | 7490 | 470 | – | 18 | – | – |
| COc1cc(C(=O)c2csc(-c3ccc(NC(=O)/C=C/C(=O)NO)cc3)n2)cc(OC)c1OC | 1480 | 3900 | 500 | > 10000 | 2820 | 1050 | 17500 | 13000 | > 50 | – | – | – |
| COc1cc(C(=O)c2csc(-c3ccc(NC(=O)CCCCCC(=O)Nc4ccccc4N)cc3)n2)cc(OC)c1OC | > 10000 | 8500 | 20 | 2360 | 670 | 27300 | 8530 | 390 | – | 24 | – | – |
| COc1cc(C(=O)c2csc(-c3ccc(OCc4ccc(C(=O)NO)cc4)cc3)n2)cc(OC)c1OC | 2770 | 7980 | 380 | 10000 | 2550 | 1980 | 7190 | 12600 | > 50 | – | – | – |
| COc1cc(C(=O)c2csc(-c3ccc(NC(=O)c4ccc(C(=O)Nc5ccccc5N)cc4)cc3)n2)cc(OC)c1OC | 4320 | 2080 | 520 | 6580 | 1420 | 36300 | 10500 | 3460 | – | – | – | – |
| COc1cc(C(=O)c2csc(-c3ccc(NC(=O)CC(=O)Nc4ccccc4N)cc3)n2)cc(OC)c1OC | > 10000 | 12000 | 60 | > 10000 | 1010 | 21100 | 4070 | 360 | – | 65 | – | – |
| COc1cc(C(=O)c2csc(-c3ccc(NCCC(=O)Nc4ccccc4N)cc3)n2)cc(OC)c1OC | 670 | 8280 | 30 | > 10000 | 600 | 23800 | 10700 | 380 | – | 19 | – | – |
| COc1cc(C(=O)c2csc(-c3ccc(NC(=O)CCCCCCC(=O)Nc4ccccc4N)cc3)n2)cc(OC)c1OC | 910 | 10200 | 30 | 2100 | 360 | 29200 | 9880 | 1730 | – | – | 3680 | 5310 |
| COc1cc(C(=O)c2csc(-c3ccc(C#CCCC(=O)Nc4ccccc4N)cc3)n2)cc(OC)c1OC | > 10000 | 6550 | 260 | > 10000 | 2110 | 20200 | 9770 | 1980 | – | – | – | – |
| COc1cc(C(=O)c2csc(-c3ccc(NC(=O)CCC(=O)NO)cc3)n2)cc(OC)c1OC | 920 | 5140 | 420 | 5830 | 2510 | 1860 | 7360 | 12300 | > 50 | – | – | – |
| COc1cc(C(=O)c2csc(-c3ccc(NC(=O)CCCCCC(=O)NO)cc3)n2)cc(OC)c1OC | > 10000 | 4170 | 150 | > 10000 | 1900 | 1940 | 19100 | 12200 | > 50 | – | – | – |
| COc1cc(C(=O)c2csc(-c3ccc(NCC(=O)Nc4ccccc4N)cc3)n2)cc(OC)c1OC | 2350 | 9110 | 60 | 2200 | 1640 | 27100 | 9800 | 1760 | – | – | – | – |
| COc1cc(C(=O)c2csc(-c3ccc(NC(=O)CCCCC(=O)NO)cc3)n2)cc(OC)c1OC | > 10000 | 3280 | 60 | > 10000 | 770 | 2550 | 16600 | 13100 | > 50 | – | – | – |
